Key:
[1] = biological target: Metallo-beta-lactamase type 2 (Aeromonas hydrophila, UniProt P26918); experiment: Inhibition of Aeromonas hydrophila cphA
In short: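 Purified CphA (0.2–0.8 nM) in 15 mM cacodylate pH 6.5 with 20 μg/mL BSA and no added Zn2+ (Zn2+ below 0.4 μM). Enzyme was preincubated with 100 μM inhibitor for 30 min at 37 C. Imipenem was then added and its hydrolysis followed by absorbance at 300 nm. Competitive Ki determined; SD below 10%.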

[2] = Inhibition of VIM4 in presence of Zn+ chelator
In short: (§1)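 Purified VIM-4 (0.2–0.8 nM) in 10 mM HEPES pH 7.2 with 20 μg/mL BSA, run without added Zn2+ (Zn2+ below 0.4 μM) or with 50 μM ZnCl2 final. Enzyme was preincubated with 100 μM inhibitor for 30 min at 37 C. Nitrocefin hydrolysis followed at 482 nm. Ki determined; SD below 10%.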

[3] = Inhibition of VIM4 in absence of Zn+ chelator; in short: as §1
Beta-lactamase L1 [4] = biological target: T1, Beta-lactamase L1 (Stenotrophomonas maltophilia, UniProt P52700); experiment: Inhibition of Stenotrophomonas maltophilia beta lactamase L1 in presence of Zn+ chelator
In short: (§2)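 Purified L1 (0.2–0.8 nM) in 20 mM HEPES pH 7.0 with 20 μg/mL BSA, run without added Zn2+ (Zn2+ below 0.4 μM) or with 50 μM ZnCl2 final. Enzyme was preincubated with 100 μM inhibitor for 30 min at 37 C. Imipenem hydrolysis followed at 300 nm. Ki determined; SD below 10%.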

Beta-lactamase L1 [5] = biological target: T1, Beta-lactamase L1; experiment: Inhibition of Stenotrophomonas maltophilia beta lactamase L1 in absence of Zn+ chelator; in short: as §2
[6] = biological target: Intestinal-type alkaline phosphatase (Bos taurus, UniProt P19111); experiment: Inhibition of bovine intestinal alkaline phosphatase
[7] = Inhibition of Escherichia coli alkaline phosphatase

Chain of Metallo-beta-lactamase type 2 (P26918 whole entry): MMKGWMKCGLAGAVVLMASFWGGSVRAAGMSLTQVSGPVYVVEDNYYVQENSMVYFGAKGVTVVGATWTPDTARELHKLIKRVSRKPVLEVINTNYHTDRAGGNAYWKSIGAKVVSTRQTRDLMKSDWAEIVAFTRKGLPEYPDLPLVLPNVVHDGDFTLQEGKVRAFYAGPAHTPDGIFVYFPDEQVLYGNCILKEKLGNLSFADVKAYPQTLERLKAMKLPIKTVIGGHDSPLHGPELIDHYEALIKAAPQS
T1 sequence (P52700 whole entry): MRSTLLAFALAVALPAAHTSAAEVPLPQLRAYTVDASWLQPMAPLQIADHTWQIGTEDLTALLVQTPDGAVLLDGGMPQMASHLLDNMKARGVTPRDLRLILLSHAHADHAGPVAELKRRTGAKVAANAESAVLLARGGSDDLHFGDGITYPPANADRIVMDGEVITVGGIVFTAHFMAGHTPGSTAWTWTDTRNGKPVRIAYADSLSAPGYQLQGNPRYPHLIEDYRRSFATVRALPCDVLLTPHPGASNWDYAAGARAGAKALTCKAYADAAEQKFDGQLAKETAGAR
Chain of Intestinal-type alkaline phosphatase (P19111 whole entry): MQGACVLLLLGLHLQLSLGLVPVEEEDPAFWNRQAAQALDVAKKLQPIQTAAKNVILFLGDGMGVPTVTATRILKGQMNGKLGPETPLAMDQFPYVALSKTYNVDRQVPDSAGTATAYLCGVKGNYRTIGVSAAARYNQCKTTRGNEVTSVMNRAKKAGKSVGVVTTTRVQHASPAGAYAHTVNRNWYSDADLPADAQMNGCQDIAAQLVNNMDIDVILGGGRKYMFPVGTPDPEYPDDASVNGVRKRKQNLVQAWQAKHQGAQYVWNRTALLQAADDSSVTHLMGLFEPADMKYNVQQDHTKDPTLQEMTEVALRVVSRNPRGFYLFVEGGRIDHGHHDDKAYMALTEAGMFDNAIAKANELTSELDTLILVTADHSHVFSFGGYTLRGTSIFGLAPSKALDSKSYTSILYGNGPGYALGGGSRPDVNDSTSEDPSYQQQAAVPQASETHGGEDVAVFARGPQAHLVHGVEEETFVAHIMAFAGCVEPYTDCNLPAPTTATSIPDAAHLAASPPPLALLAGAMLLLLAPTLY

SMILES: CC(C)OP(=O)(OC(C)C)C(S)c1ccccc1 (configuration not stated) [DIISOPROPYL MERCAPTO(PHENYL)METHYLPHOSPHONATE]
- Ki [1]: 0.25 µM
- Ki [2]: 8 µM
- Ki [3]: 3000 nM
- Ki (Beta-lactamase L1 [4]): 16 µM
- Ki (Beta-lactamase L1 [5]): 20 µM

SMILES: O=P(O)(O)C(S)c1ccccc1 (configuration not stated)
- Ki [1]: 11 µM
- Ki [2]: 3 µM
- Ki [3]: 2500 nM
- Ki (Beta-lactamase L1 [4]): 32 µM
- Ki (Beta-lactamase L1 [5]): > 100 µM

SMILES: O=P(O)(O)c1ccccc1CS
- Ki [1]: 0.5 µM
- Ki [2]: > 400 µM
- Ki [3]: 1000 nM
- Ki (Beta-lactamase L1 [4]): > 50 µM
- Ki (Beta-lactamase L1 [5]): 2 µM

SMILES: CCC(S)P(=O)(OC(C)C)OC(C)C (configuration not stated)
- Ki [1]: 2 µM
- Ki [2]: > 20 µM
- Ki [3]: > 20000 nM
- Ki (Beta-lactamase L1 [4]): > 40 µM
- Ki (Beta-lactamase L1 [5]): > 40 µM

SMILES: O=P(O)(O)c1ccccc1S
- Ki [1]: 7 µM
- Ki [2]: 4 µM
- Ki [3]: 2000 nM
- Ki (Beta-lactamase L1 [4]): 12 µM
- Ki (Beta-lactamase L1 [5]): 9 µM
- Ki [6]: 210 nM
- IC50 [7]: < 10 µM

SMILES: CC(C)OP(=O)(OC(C)C)c1ccccc1S
- Ki [1]: > 250 µM
- Ki [2]: > 250 µM
- Ki [3]: > 250000 nM
- Ki (Beta-lactamase L1 [4]): > 250 µM
- Ki (Beta-lactamase L1 [5]): > 250 µM

SMILES: O=P(O)(O)C(S)c1ccc(Cl)cc1Cl (configuration not stated)
- Ki [1]: 5 µM
- Ki [2]: 4 µM
- Ki [3]: 1000 nM
- Ki (Beta-lactamase L1 [4]): 0.4 µM
- Ki (Beta-lactamase L1 [5]): 0.4 µM

SMILES: O=P(O)(O)C(S)c1ccc(Br)cc1 (configuration not stated)
- Ki [1]: 13 µM
- Ki [2]: 13.5 µM
- Ki [3]: 5500 nM
- Ki (Beta-lactamase L1 [4]): 1.7 µM
- Ki (Beta-lactamase L1 [5]): 8.4 µM

SMILES: CC(C)OP(=O)(OC(C)C)c1ccccc1CS
- Ki [1]: 2 µM
- Ki [2]: 12 µM
- Ki [3]: 3000 nM
- Ki (Beta-lactamase L1 [4]): 14 µM
- Ki (Beta-lactamase L1 [5]): 3 µM

SMILES: COc1ccccc1C(S)P(=O)(O)O (configuration not stated)
- Ki [1]: 15 µM
- Ki [2]: 4 µM
- Ki [3]: 2000 nM
- Ki (Beta-lactamase L1 [4]): 4 µM
- Ki (Beta-lactamase L1 [5]): 9 µM

SMILES: O=P(O)(O)C(S)c1ccc(F)cc1 (configuration not stated)
- Ki [1]: 1 µM
- Ki [2]: 11 µM
- Ki [3]: 16000 nM
- Ki (Beta-lactamase L1 [4]): 18 µM
- Ki (Beta-lactamase L1 [5]): > 20 µM

SMILES: O=P(O)(O)C(S)c1ccc(Cl)cc1 (configuration not stated)
- Ki [1]: 24 µM
- Ki [2]: 10 µM
- Ki [3]: 6700 nM
- Ki (Beta-lactamase L1 [4]): 0.7 µM
- Ki (Beta-lactamase L1 [5]): 3.8 µM

SMILES: O=P(O)(O)c1cc(F)ccc1S
- Ki [1]: > 40 µM
- Ki [2]: 13 µM
- Ki [3]: 2500 nM
- Ki (Beta-lactamase L1 [4]): 4 µM
- Ki (Beta-lactamase L1 [5]): 40 µM

SMILES: CCC(S)P(=O)(O)O (configuration not stated)
- Ki [1]: 15 µM
- Ki [2]: 6 µM
- Ki [3]: 11000 nM
- Ki (Beta-lactamase L1 [4]): > 40 µM
- Ki (Beta-lactamase L1 [5]): > 80 µM
